# Calls of active or inactive are those of the source. The rule behind the calls is not given here.
# Tests used:
# [1] = tested on: SUM-159-PT; assay: Anticancer activity against human SUM159 cells assessed as decrease in primary tumor sphere formation incubated for 72 hrs by Extreme limiting dilution analysis; assay type: functional, cell-based
# In short: (§1)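 Cells drug-treated in adherent culture for 72 h, then plated as single cells in ultra-low attachment 96-well plates in serum-free mammary epithelium basal medium. Plating at 25/10/5/3/2/1 cells per well, 18–36 wells per condition. Wells with ≥1 sphere after 10 days scored positive. Secondary spheres were made by dissociating primary spheres. Frequency by ELDA; n = 4; pairwise chi-square test.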
# [2] = tested on: SUM-159-PT; assay: Anticancer activity against human SUM159 cells assessed as decrease in secondary tumor sphere formation incubated for 72 hrs by Extreme limiting dilution analysis; assay type: functional, cell-based; in short: as §1
# [3] = Antitumor activity against human S68 cells assessed as K-score by measuring ALDHbr cells by LSR2 cytometer; assay type: functional
# In short: (§2)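 Cell lines exposed for 72 h in adherent culture to a range of concentrations centred on the MTS-derived IC50. ALDHbr proportion measured by ALDEFLUOR flow cytometry (LSR2). K-score is the linear regression coefficient, on log10-transformed doses, between the untreated condition and the dose predicted to give a 50% decrease or increase in ALDHbr proportion versus control.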
# [4] = Antitumor activity against human BrCa-MZ-01 cells assessed as K-score by measuring ALDHbr cells by LSR2 cytometer; assay type: functional; in short: as §2
# [5] = tested on: SUM-159-PT; assay: Antitumor activity against human SUM159 cells assessed as K-score by measuring ALDHbr cells by LSR2 cytometer; assay type: functional; in short: as §2
# [6] = tested on: SUM149PT; assay: Antitumor activity against human SUM149 cells assessed as K-score by measuring ALDHbr cells by LSR2 cytometer; assay type: functional; in short: as §2
# [7] = tested on: MDA-MB-436; assay: Antitumor activity against human MDA-MB-436 cells assessed as K-score by measuring ALDHbr cells by LSR2 cytometer; assay type: functional; in short: as §2
# [8] = tested on: SUM-159-PT; assay: Synergistic anticancer activity against human SUM159 cells assessed as decrease in primary tumor sphere formation at 62 nM incubated for 72 hrs in presence of JQ1 by Extreme limiting dilution analysis; assay type: functional
# In short: (§3)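 72 h adherent pretreatment (Sal/JQ1 62 nM/62 nM; docetaxel added at 2 nM where used), then single cells plated in ultra-low attachment 96-well plates in serum-free mammary epithelium basal medium at 25/10/5/3/2/1 cells/well (18–36 wells/condition). Wells with ≥1 sphere after 10 days scored positive; sphere-forming frequency by ELDA. Secondary spheres from dissociated primary spheres. n = 4; pairwise chi-square.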
# [9] = tested on: SUM-159-PT; assay: Synergistic anticancer activity against human SUM159 cells assessed as decrease in secondary tumor sphere formation at 62 nM incubated for 72 hrs in presence of JQ1 by Extreme limiting dilution analysis; assay type: functional; in short: as §3
# [10] = tested on: SUM-159-PT; assay: Induction of apoptosis in human SUM159 cells expressing ALDHbr upto 5 uM incubated for 72 hrs by ALDEFLUOR/YO-PRO-3/ Hoechst 33342 staining based high content imaging microscopic analysis; assay type: functional, cell-based
# In short: (§4)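 SUM159 at 3,000 cells/well on collagen plates, dosed at 6, 24 and 48 h post-seeding; 0.1% DMSO negative control, cisplatin positive control. At 72 h stained 30 min at 37°C with ALDEFLUOR, YO-PRO-3 and Hoechst 33342, then imaged ice-cold. YO-PRO-3-positive nuclei (above untreated signal) counted over total cells, per ALDHbr/ALDH- subpopulation; n = 6.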
# [11] = tested on: SUM-159-PT; assay: Induction of apoptosis in human SUM159 cells expressing ALDH upto 5 uM incubated for 72 hrs by ALDEFLUOR/YO-PRO-3/ Hoechst 33342 staining based high content imaging microscopic analysis; assay type: functional, cell-based; in short: as §4
# [12] = tested on: SUM-159-PT; assay: Anticancer activity against human SUM159 cells assessed as effect on RFP+/BFP+ cell ratio upto 5 uM after 72 hrs by […]; assay type: functional, cell-based
# [13] = tested on: SUM-159-PT; assay: Anticancer activity against human SUM159 cells expressing BFP assessed as reduction in ALDHbr cell at 5 to 500 nM by LSR2 cytometer analysis; assay type: functional, cell-based; conditions: dose 5-500 nM
# [14] = tested on: SUM-159-PT; assay: Anticancer activity against human SUM159 cells expressing BFP assessed as reduction in ALDHbr cell at 50 nM by LSR2 cytometer analysis; assay type: functional
# [15] = tested on: SUM-159-PT; assay: Synergistic anticancer activity against human SUM159 cells expressing BFP assessed as reduction in ALDHbr cell 50 nM in presence of JQ1 by LSR2 cytometer analysis; assay type: functional
# [16] = tested on: Breast cancer cell line; assay: Antitumor activity against human CRCM434 negative breast cancer cells orthotopically xenografted in NSG mouse model of PDX assessed as reduction in tumor volume at 3 mg/kg, ip daily for 14 days; assay type: functional, organism-based; conditions: time 14.0 day
# In short: (§5)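 Chemo-naïve triple-negative PDX cells injected at 100,000 per fat pad, two fat pads per NSG mouse. At ~80 mm³ tumours, mice received i.p. 3 mg/kg daily for 14 days or 50 mg/kg 5 of 7 days for 2 weeks; placebo was DMSO/HPCD 10% (1:9). Five mice (10 tumours) per group. Tumour growth monitored; after 2 weeks tumours dissociated, mouse cells excluded via anti-H2Kd, ALDHbr measured by ALDEFLUOR flow cytometry and normalised to vehicle.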
# [17] = tested on: Breast cancer cell line; assay: Antitumor activity against human CRCM404 negative breast cancer cells orthotopically xenografted in NSG mouse model of PDX assessed as reduction in tumor volume at 3 mg/kg, ip daily for 14 days; assay type: functional, organism-based; conditions: time 14.0 day; in short: as §5
# [18] = tested on: Breast cancer cell line; assay: Antitumor activity against human CRCM494 negative breast cancer cells orthotopically xenografted in NSG mouse model of PDX assessed as reduction in tumor volume at 3 mg/kg, ip daily for 14 days; assay type: functional, organism-based; conditions: time 14.0 day; in short: as §5
# [19] = tested on: Breast cancer cell line; assay: Antitumor activity against human CRCM434 negative breast cancer cells orthotopically xenografted in NSG mouse model of PDX assessed as reduction ALDHbr cells at 3 mg/kg, ip daily for 14 days by LSR2 cytometer analysis; assay type: functional, organism-based; conditions: time 14.0 day; in short: as §5
# [20] = tested on: Breast cancer cell line; assay: Antitumor activity against human CRCM404 negative breast cancer cells orthotopically xenografted in NSG mouse model of PDX assessed as reduction ALDHbr cells at 3 mg/kg, ip daily for 14 days by LSR2 cytometer analysis; assay type: functional, organism-based; conditions: time 14.0 day; in short: as §5
# [21] = tested on: Breast cancer cell line; assay: Antitumor activity against human CRCM494 negative breast cancer cells orthotopically xenografted in NSG mouse model of PDX assessed as reduction ALDHbr cells at 3 mg/kg, ip daily for 14 days by LSR2 cytometer analysis; assay type: functional, organism-based; conditions: time 14.0 day; in short: as §5
# [22] = tested on: Breast cancer cell line; assay: Synergistic antitumor activity against human CRCM434 negative breast cancer cells orthotopically xenografted in NSG mouse model of PDX assessed as reduction ALDHbr cells at 3 mg/kg, ip daily for 14 days cotreated with JQ1 by LSR2 cytometer analysis; assay type: functional; conditions: time 14 day
# [23] = tested on: Breast cancer cell line; assay: Synergistic antitumor activity against human CRCM404 negative breast cancer cells orthotopically xenografted in NSG mouse model of PDX assessed as reduction ALDHbr cells at 3 mg/kg, ip daily for 14 days cotreated with JQ1 by LSR2 cytometer analysis; assay type: functional; conditions: time 14 day
# [24] = tested on: Breast cancer cell line; assay: Synergistic antitumor activity against human CRCM494 negative breast cancer cells orthotopically xenografted in NSG mouse model of PDX assessed as reduction ALDHbr cells at 3 mg/kg, ip daily for 14 days cotreated with JQ1 by LSR2 cytometer analysis; assay type: functional; conditions: time 14 day
# [25] = tested on: Breast cancer cell line; assay: Antitumor activity against human reimplanted CRCM434 negative breast cancer cells orthotopically xenografted in NSG mouse model of PDX assessed as reduction tumor volume at 3 mg/kg, ip daily for 14 days by limiting dilation analysis; assay type: functional, organism-based; conditions: time 14.0 day
# In short: (§6)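 After 2 weeks of i.p. treatment (3 mg/kg daily or 50 mg/kg 5 of 7 days), dissociated PDX tumour cells reimplanted into secondary NSG mice at 50, 500 or 5,000 cells. A mouse counted as tumour-bearing once a tumour reached 10 mm. bCSC frequency per 10,000 cells estimated by ELDA; pairwise chi-square test.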
# [26] = tested on: Breast cancer cell line; assay: Antitumor activity against human reimplanted CRCM404 negative breast cancer cells orthotopically xenografted in NSG mouse model of PDX assessed as reduction tumor volume at 3 mg/kg, ip daily for 14 days by limiting dilation analysis; assay type: functional, organism-based; conditions: time 14.0 day; in short: as §6
# [27] = tested on: Breast cancer cell line; assay: Antitumor activity against human reimplanted CRCM494 negative breast cancer cells orthotopically xenografted in NSG mouse model of PDX assessed as reduction tumor volume at 3 mg/kg, ip daily for 14 days by limiting dilation analysis; assay type: functional, organism-based; conditions: time 14.0 day; in short: as §6
structure (smiles),measurement,setting,value
CC[C@@H](C(=O)[C@@H](C)[C@@H](O)[C@H](C)[C@@H]1O[C@@H]([C@@H](CC)C(=O)O)CC[C@@H]1C)[C@H]1O[C@]2(C=C[C@@H](O)[C@]3(CC[C@@](C)([C@H]4CC[C@](O)(CC)[C@H](C)O4)O3)O2)[C@H](C)C[C@@H]1C [SALINOMYCIN],Activity,[1],Active
same,Activity,[2],Active
same,Activity,[3],-0.19
same,Activity,[4],-0.07
same,Activity,[5],-0.14
same,Activity,[6],-0.06
same,Activity,[7],-0.12
same,fold change (FC),[8],2.4
same,fold change (FC),[9],5.4
same,Activity,[10],Active
same,Activity,[11],Active
same,Activity,[12],inactive
same,Activity,[13],Active
same,fold change (FC),[14],2
same,fold change (FC),[15],4
same,Activity,[16],inactive
same,Activity,[17],inactive
same,Activity,[18],inactive
same,Activity,[19],Active
same,Activity,[20],Active
same,Activity,[21],Active
same,fold change (FC),[22],2
same,fold change (FC),[23],2
same,fold change (FC),[24],2
same,Activity,[25],Active
same,Activity,[26],Active
same,Activity,[27],Active

# — ChEMBL document CHEMBL5712908, “A genome-wide RNAi screen reveals essential therapeutic targets of breast cancer stem cells” (2019)
